Source: PubChem BioAssay
Most compounds without a hit are left out; they make up all but 1.1% or so of the library.
miR122 inh: inhibitors of miR-122 in Huh7 cells; Huh7 miR-122 Renilla luciferase sensor, 48 h; neutral wells = 0, positive control = 100; activation (reporter increase), % at 12.5 µM; hit rate 0.3% among 340,000;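 active means mean replicate activation score at least 90 and every replicate individually at or above 90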;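 further: higher luciferase means less miR-122 activity so hits act as miR-122 inhibitors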
Cneo AK release: causes C. neoformans cell lysis; adenylate kinase release luminescence, 4 h; normalised: neutral wells 0, clomiphene wells 100; lysis activity, % at 15 µM; hit rate 0.2% among 360,000;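 active means mean lysis activity across replicates of at least 80%, whatever share of replicates individually reach that level; inactive means mean lysis activity below 80%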
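Assay system: C. neoformans cells. Amount: yeast cell density of 5 × 10^6 cells/mL. Technique: AK luminescence. Buffer or medium: YPD. Times: static 4 h at 37 °C with compound, 1 h detection. Dosing: single-point compound dose. Read-out: lysis from increased AK signal.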
PglD inh: PglD (C. jejuni) enzyme inhibition | purified PglD enzyme, DTNB colorimetric CoA detection | inhibition, % at 12.5 µM | hit rate 0.098% among 360,000 | AID 602405; in the data active means inhibition above about 16%, passing the limit was not always enough
CAL PDZ FP-1: CAL PDZ (human) peptide binding inhibition | Q9HD26 | purified CAL PDZ, TMR-peptide fluorescence polarization, 1 h | inhibition, % at 24.9 µM | hit rate 0.92% among 300,000 | AID 602252;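 active means mean inhibition of at least 30% with at least half of replicates also reaching 30%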;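 further: 0% = DMSO neutral control and 100% = excess unlabeled competitor peptide PRC23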
CAL PDZ FP-2: human CAL PDZ-peptide interaction inhibition | Q9HD26 | purified CAL PDZ, TMR-peptide fluorescence polarization, 1 h | inhibition, % at 20 µM | hit rate 0.02% among 330,000 | AID 504414;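 active means highest replicate inhibition of at least 40%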;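 further: plate controls were DMSO neutral control wells for no effect and unlabeled competitor peptide control wells for full effect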
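Material: tagged CAL PDZ protein CerCALP, purified; buffer or medium: sodium phosphate/NaCl buffer pH 7.4 with TCEP, IgG, Thesit; also added: fluorescent TMR peptide probe; schedule: 1 h incubation at room temperature before polarization reading; technique: fluorescence polarization from S- and P-plane intensities, G-factor corrected; control set: unlabelled peptide and DMSO controls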
Starred values were filed as active, the others as inactive; x = no result shown; [ ] = another dose, or the depositor's remark.

SMILES | miR122 inh | Cneo AK release | PglD inh | CAL PDZ FP-1 | CAL PDZ FP-2
Cc1ccc(S(=O)(=O)Nc2ccc(C(=O)Nc3cc(C)on3)cc2)cc1 | 115* | -2 | 2 | -4 | x
CCN(CC)S(=O)(=O)c1ccc(N2CC(C(=O)NCCC3=CCCCC3)CC2=O)cc1 (stereo unspecified) | 0 | -1 | -3 | 45* | -2
Cc1cccc(Nc2nc(N)c([N+](=O)[O-])c(NCCO)n2)c1 | -5 | x | x | 47* | -1
C[C@@H]1CCCCO[C@H](CN(C)CC2CCCCC2)[C@H](C)CN([C@@H](C)CO)C(=O)c2cc(NC(=O)CCC(F)(F)F)ccc2O1 | 8[16.7 µM] | 0 | 0 | x | x
CC(=O)c1cccc(NC(=O)c2cc(=O)c3ccccc3o2)c1 | -1 | 2 | -4 | 50* | -1
COc1cccc(C2(O)CCN(C(=O)C(C)C)CC2)c1 | -7 | 8 | -2 | 60* | -1
O=C(N[C@@H](Cc1c[nH]c2ccccc12)C(=O)O)C1CCN(S(=O)(=O)c2cccs2)CC1 | 7 | 1 | 2 | 71* | x
CCOc1ccccc1-c1nc(-c2ccc(C)nc2OC)no1 | 130* | 1 | -1 | -1 | -3
CC(C)c1ccc(NC(=S)NCc2cccs2)cc1 | 102* | 19 | -1 | -1 | -1
CCOC(=O)c1c(N)c(C#N)c2n1CCCC2 | -10 | -1 | -5 | 2 | 0
COc1ccc(NS(=O)(=O)c2cc(S(C)(=O)=O)ccc2C)cc1 | x | x | x | -1 | -1
CCN1C(=O)c2ccc(C(=O)Nc3ncc(C)s3)cc2C1=O | x | -4 | -3 | 47* | 13
COC(=O)c1ccc(NS(=O)(=O)c2cc(C)ccc2OC)cc1 | 150* | -1 | 6 | -1 | -1
CCOc1ccccc1C(=O)NCC(=O)OCC(=O)N1C(C)CCCC1C (stereo unspecified) | -3 | -2 | 8 | -1 | 0
COc1ccc([C@H]2N[C@]3(CCCN(Cc4cccn4C)C3=O)[C@H]3C(=O)N(Cc4ccccc4)C(=O)[C@@H]23)cc1 | 5 | 0 | -7 | x | x
CCC(=O)N1CCc2cc(S(=O)(=O)NCCC(=O)NCc3ccc(F)cc3)ccc21 | -3 | 2 | -4 | 37* | 0
C[C@H](CO)N1C[C@H](C)[C@H](CN(C)Cc2ccc(C(=O)Nc3ccccc3N)cc2)Oc2ccc(NS(=O)(=O)c3ccccc3)cc2CC1=O | 145*[16.7 µM] | -2 | 0 | x | x
CC(C)[C@H](NC(=O)c1ccco1)C(=O)OCC(=O)Nc1ccc(Cl)c(S(=O)(=O)N(C)C)c1 | -5 | 5 | -6 | 2 | -3
O=C(Nc1cc(Cl)ccn1)C1CCN(S(=O)(=O)c2cccs2)CC1 | -12 | 0 | -2 | 33* | 0
C[C@H](CO)N1C[C@H](C)[C@H](CN(C)C(=O)C2CCCCC2)OCCCC[C@H](C)Oc2ccc(N(C)C)cc2C1=O | -13[16.7 µM] | -6 | 1 | x | x
COc1ccc(CN(C)C[C@H]2Oc3ccc(NC(=O)Nc4ccc(F)cc4)cc3CC(=O)N([C@@H](C)CO)C[C@H]2C)cc1 | -11[16.7 µM] | 1 | 1 | x | x
C[C@@H]1CN([C@@H](C)CO)C(=O)c2cc(NC(=O)NC3CCCCC3)ccc2O[C@@H](C)CCCCO[C@@H]1CN(C)S(=O)(=O)c1ccc(Cl)cc1 | -4[16.7 µM] | -2 | -2 | x | x
O=C(NC(C(=O)O)c1ccccc1)c1ccccc1 (stereo unspecified) | -12 | -1 | 2 | 0 | -1
COc1ccc(S(=O)(=O)Nc2ccc3c(c2)C(=O)N([C@@H](C)CO)C[C@H](C)[C@@H](CN(C)C)OCCCC[C@H](C)O3)cc1 | 3[16.7 µM] | 91* | 1 | x | x
O=S1(=O)c2ccc(Br)cc2N2CCC[C@H]2CN1Cc1ccccc1 | 140* | -1 | -1 | -7 | 0
SMILES | miR122 inh | Cneo AK release | PglD inh | CAL PDZ FP-1 | CAL PDZ FP-2
O=S(=O)(c1ccc(Cl)cc1)N1CCC2(CC1)OCCN2S(=O)(=O)c1cccs1 | 135* | x | x | x | 0
CCOC(=O)c1c(/N=C/C2C(=O)CC(C)(C)CC2=O)sc2c1CCCC2 | 1 | x | x | 79* | -1
C[C@H](CO)N1C[C@H](C)[C@@H](CN(C)S(=O)(=O)c2cn(C)cn2)OCCCC[C@H](C)Oc2ccc(NS(C)(=O)=O)cc2C1=O | 7[16.7 µM] | 1 | 6 | x | x
C[C@H]1CN([C@@H](C)CO)S(=O)(=O)c2ccc(C#Cc3cccc(F)c3)cc2O[C@@H]1CN(C)C(=O)NC1CCCCC1 | 32[16.7 µM] | 102* | 0 | x | x
COc1cc(-c2noc(CCCC(=O)Nc3ccc(C(N)=O)cc3)n2)cc(OC)c1OC | -13 | -2 | 2 | x | x
CC1=NOC(=O)/C1=C\c1ccc2c(c1)OCO2 | x | x | x | x | 0
COCCNC(=O)C[C@H]1C=C[C@H](NS(=O)(=O)c2ccc(C)cc2)[C@H](CO)O1 | x | -2 | -6 | x | x
COc1ccc(NC(=O)C2CCC2)cc1S(=O)(=O)Nc1cc(C)ccc1Br | 170* | 0 | -2 | -1 | -1
